Test results: PMC10883201 (Nature, 2023)
Converted amounts (≈) assume the structure as drawn.

Key:
[1] = Solution stability in PBS buffer; type: physicochemical; details: PBS buffer at pH 6
human red blood cells = assay: Red blood cell lysis / permeabilization; type: cell-based; details: up to highest concentration tested 500 μM
SH-SY5Y neural cells = assay: Cell viability assay; type: cell-based, human; details: up to highest concentration tested 50 μM
Outline: (§1)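 Cells grown in complete MEM with FBS, Pen-Strep and non-essential amino acids at 37 °C, 5% CO2. Trypsinized cells were adjusted to 5 × 10^5 cells ml−1, seeded at 10^4 cells per well, and held 3 h at 37 °C. Compound was then added at 0.5–50 μM final in 1% DMSO, with DMSO and puromycin controls, for 24 h. alamarBlue was read after 3 h (ex 537/em 585 nm). Triplicate; average of three experiments.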

H9c2 myocardial cells = assay: Cell viability assay; type: cell-based, rat; details: up to highest concentration tested 50 μM
Outline: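 Rat myocardial cells maintained in complete DMEM with FBS, Pen-Strep and non-essential amino acids, 37 °C, 5% CO2. After trypsinization, cells at 5 × 10^5 cells ml−1 were seeded at […] and rested 3 h. Compound was given at 0.5–50 μM final (1% DMSO) for 24 h, with DMSO and puromycin controls. alamarBlue was added 3 h, then fluorescence read at 537/585 nm. Triplicate; mean of three experiments.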

[2] = Renal toxicity in mice, 24 h post single IV dose; type: in vivo, female CD-1 mice
[3] = ITC with Chol-containing large unilamellar vesicles; type: binding; details: ITC heat exchange
[4] = tested on: primary human renal proximal tubule epithelial cells; assay: Cell viability assay; type: cell-based; details: up to highest concentration tested 50 μM
Candida krusei = assay: MIC assay; type: cell-based
Aspergillus fumigatus 91 = assay: MIC assay; type: cell-based
K562 cells = assay: Cell viability assay; type: cell-based, human; details: up to highest concentration tested 50 μM
Outline: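 Suspension cells grown in complete IMDM with FBS and Pen-Strep at 37 °C, 5% CO2. Without trypsinization, suspension was adjusted to 12.5 × 10^5 cells ml−1 and held 3 h at 37 °C before compound. Exposure was 0.5–50 μM final in 1% DMSO, with DMSO and puromycin controls, for 24 h. Viability was by alamarBlue fluorescence after 3 h (ex 537/em 585 nm). Triplicate; average of three experiments.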

[5] = ITC with Erg-containing large unilamellar vesicles; type: binding; details: ITC heat exchange
HepG2 liver cells = assay: Cell viability assay; type: cell-based, human; details: up to highest concentration tested 50 μM
Outline: as §1

C. albicans SN250 = assay: Erg extraction experiment; type: cell-based, Candida albicans; details: C. albicans SN250, compound at 5 μM
[6] = ITC, Erg-containing LUVs; AmB–Erg binding data reported earlier; cited from earlier work

solution stability [1] | SMILES | toxicity (human red blood cells) | toxicity (SH-SY5Y neural cells) | toxicity (H9c2 myocardial cells) | kidney injury biomarkers ([2]; 24 h after single IV 45 mg/kg dose) | renal biomarkers ([2]; doses of ≥45 mg kg^−1, single IV, 24 h, 1:2 deoxycholate formulation) | Chol binding [3] | toxicity [4] | MIC (Candida krusei) [µM] | MIC (Aspergillus fumigatus 91) [µM] | toxicity (K562 cells) | Erg binding [5] | toxicity (HepG2 liver cells) | T50% (time required for 50% Erg extraction) (C. albicans SN250) [h] | ΔΔHErg (ΔHsterol – ΔHsterol-free) [6] [µcal]
unstable | CC1C=CC=CC=CC=CC=CC=CC=CC(OC2CC(N)C(O)C(C)O2)CC2OC(O)(CC(O)CC(O)C(O)CCC(O)CC(O)CC(=O)OC(C)C(C)C1O)CC(O)C2C(=O)O (stereo not shown) [C2′deOAmB] |  |  |  |  |  |  |  |  |  |  |  |  |  | 
 | C[C@@H]1[C@H](O)[C@@H](C)/C=C/C=C/C=C/C=C/C=C/C=C/C=C/[C@H](O[C@@H]2O[C@H](C)[C@@H](O)[C@H](N)[C@H]2O)C[C@@H]2O[C@](O)(C[C@@H](O)C[C@@H](O)[C@H](O)CC[C@@H](O)C[C@@H](O)CC(=O)O[C@H]1C)C[C@H](O)[C@H]2C(=O)O [C2′epiAmB] | no toxicity | no toxicity | no toxicity | do not elevate kidney injury biomarkers | no elevation of renal biomarkers | no binding | no toxicity | 1 (≈ 0.924 µg/mL) | > 32 | no toxicity | retained, albeit diminished, capacity to bind Erg | no toxicity | 2.75 | 
 | C[C@@H]1[C@H](O)[C@@H](C)/C=C/C=C/C=C/C=C/C=C/C=C/C=C/[C@H](O[C@@H]2O[C@H](C)[C@@H](O)[C@H](N)[C@@H]2O)C[C@@H]2O[C@](O)(C[C@@H](O)C[C@@H](O)[C@H](O)CC[C@@H](O)C[C@@H](O)CC(=O)O[C@H]1C)C[C@H](O)[C@H]2C(=O)O [AmB, amphotericin B, reference compound] |  |  |  |  |  |  |  |  |  |  |  |  | 0.92 | -42.4 ± 11.2
